Compounds with a hit are over-represented: about 3.5% of the library has one in this group of screens.
sEH act: increases human soluble epoxide hydrolase activity. purified human sEH enzymatic activity, activator screen. activation, % at 2 µM. hit rate 0.04% among 91,000; in the data active = activation above about 37%
ERa SRC1 inh: ER-alpha (human) coactivator binding inhibition; P03372; TR-FRET ER-alpha LBD / SRC-1 peptide, estradiol-bound; inhibition, % at 25.6 µM; hit rate 1.7% among 86,000; in the data active = inhibition above about 50%;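 note: 0% = receptor plus peptide control and 100% = peptide only without receptor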
Target sequence (P03372 whole entry, looked up, the tested form may be a part): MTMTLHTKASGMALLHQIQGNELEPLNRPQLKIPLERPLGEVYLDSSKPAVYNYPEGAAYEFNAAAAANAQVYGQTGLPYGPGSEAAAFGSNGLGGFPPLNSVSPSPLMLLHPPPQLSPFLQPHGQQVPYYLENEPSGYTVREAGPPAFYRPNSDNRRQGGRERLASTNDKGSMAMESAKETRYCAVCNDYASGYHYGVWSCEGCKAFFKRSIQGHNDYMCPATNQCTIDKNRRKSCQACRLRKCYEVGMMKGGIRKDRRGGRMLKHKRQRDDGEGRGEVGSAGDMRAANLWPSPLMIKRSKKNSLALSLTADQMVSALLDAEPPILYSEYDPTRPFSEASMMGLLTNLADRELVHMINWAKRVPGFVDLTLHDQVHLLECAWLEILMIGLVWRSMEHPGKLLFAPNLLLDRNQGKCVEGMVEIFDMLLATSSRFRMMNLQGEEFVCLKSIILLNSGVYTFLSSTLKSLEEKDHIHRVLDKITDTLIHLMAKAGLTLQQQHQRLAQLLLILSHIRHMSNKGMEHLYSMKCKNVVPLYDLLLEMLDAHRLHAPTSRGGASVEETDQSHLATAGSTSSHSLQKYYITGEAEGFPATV
ERa SRC1 pot: ER-alpha (human) coactivator binding potentiation; P03372; TR-FRET ERalpha-LBD/SRC-Cy5 coactivator binding, 2 h; 100 = basal binding, no effect; coactivator binding (% of control), % at 25.6 µM; hit rate 1.3% among 86,000; AID 639; in the data active = activity above about 200%;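 note: binding measured in presence of low estradiol as agonist stimulus; 0% = peptide alone without receptor and 100% = receptor with peptide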
HIV Rev-RRE inh: disrupts HIV-1 Rev binding to RRE RNA. Rev peptide-RRE RNA binding, FRET. inhibition, % at 8 µM. hit rate 0.79% among 97,000. AID 704;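 active = inhibition above the screen-wide mean plus 3 SD, cut at about 35% in these data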;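 note: 0% = median DMSO wells and 100% = median Neomycin B control wells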
Target sequence (P05866 whole entry, looked up): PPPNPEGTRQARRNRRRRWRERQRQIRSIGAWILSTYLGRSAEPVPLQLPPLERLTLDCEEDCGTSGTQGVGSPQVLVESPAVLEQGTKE
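Test system: Cy5-tagged RRE RNA duplex with fluorescein-tagged Rev peptide | Read-out: % inhibition of FRET ratio versus controls | Probe or stimulus: Labelled Rev peptide | Incubation: 5 min RNA-compound premix plus 15 min binding step, 25 °C | Technique: FRET fluorescence readout | Benchmarks: DMSO low control, neomycin B high control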
sEH inh: inhibitors of human soluble epoxide hydrolase; P34913; recombinant human sEH enzymatic activity assay; inhibition, % at 2 µM; hit rate 0.34% among 91,000; in the data active = inhibition above about 80%
ERb coact inh: ER-beta (human) coactivator binding inhibition | inhibition, % at 25.6 µM | hit rate 1.3% among 86,000 | TR-FRET ER-beta LBD / SRC1-Cy5 peptide binding; receptor agonist-loaded with 1 µM estradiol | AID 633;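 active = compounds whose percent inhibition of the receptor-coactivator binding signal exceeds about 50% in the single-dose screen, limit read from the data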;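 note: 0% = receptor plus peptide wells without compound and 100% = peptide-only wells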
An asterisk follows results filed as active; . = not tested or not shown; [ ] = remark or other dose.

SMILES | sEH act | ERa SRC1 inh | ERa SRC1 pot | HIV Rev-RRE inh | sEH inh | ERb coact inh
CC(C)(C)C(=O)[C@@H]1[C@@H]2C(=O)N(Cc3ccccc3)C(=O)[C@@H]2[C@H]2c3ccccc3C=CN12 | -3.3 | 27.1 | 5.5 | 18.9 | 2.1 | 19.2
Cc1nnc(SCc2ccccc2F)n1NCc1cccs1 | -9.5 | -3.0 | 104.2 | -4.1 | 7.9 | 11.6
Cc1c(C(=O)OCCN2CCCCC2)oc2ccccc12 | 1.4 | -0.7 | 93.7 | -2.6 | -1.6 | -9.6
CCOC(=O)CN(C(=O)CSc1nnc(CNc2ccc(C)cc2C)n1CC)c1ccccc1 | 2.3 | -2.6 | 96.9 | 6.2 | -0.9 | 0.9
CC1CCC(n2c(=S)[nH]c3ccccc3c2=O)CC1 (configuration not stated) | -2.8 | -9.0 | 218.4*[fluorescence artefact?] | 1.0 | 1.6 | 18.4
COc1cc(-c2nnc(-c3ccc(S(=O)(=O)c4ccccc4)cc3)o2)cc(OC)c1OC | 5.3 | 57.8* | 86.0 | 1.3 | -5.6 | 36.4
CCCc1c(C)c2cccc(C)c2[nH]c1=O | -1.1 | 9.0 | 96.0 | 5.8 | 1.4 | 3.5
N#Cc1cc2c(nc1SCC(=O)Nc1sc3c(c1C#N)CCC3)CCC2 | . | -3.7 | 112.7 | 8.1 | . | 12.7
CCCCC(CC)C(=O)NCc1ccccc1OC (configuration not stated) | 12.4 | -2.0 | 128.3 | 1.4 | -12.3 | 52.5*
CC(=O)[C@H]1[C@@H]2C(=O)N(c3cccc(Cl)c3)C(=O)[C@@H]2[C@H]2c3ccccc3C=CN21 | . | 19.0 | 61.7 | 59.7* | . | 30.9
COc1ccc(/C=C2/SC(c3ccc(C)cc3)=NC2=O)cc1OC | . | . | . | 114.4*[fluorescence artefact?] | . | .
Cn1cccc1Cc1nnc(SCC(=O)NCc2ccco2)n1CCc1ccccc1 | -4.1 | 12.1 | 151.6 | -1.0 | 5.5 | 9.2
COc1cc(NC(=O)c2cccs2)c(C(=O)OCC(=O)NCc2ccco2)cc1OC | . | 79.0* | 88.8 | . | . | 41.9
CN(C)CCN1CCc2ccccc21 | -3.9 | 40.4 | 47.6 | 5.4 | 2.1 | 55.0*[fluorescence artefact?]
O=C(Oc1ccc(-c2cnc3ccccc3n2)cc1)c1cccc([N+](=O)[O-])c1 | -1.7 | . | . | 6.5 | 3.9 | .
CCCCN1CCc2c([nH]c3c(C)cccc23)C1=O | . | -8.8 | 587.2*[fluorescence artefact?] | . | . | -9.8
O=c1oc2c3c4c(cc2cc1-c1nc2ccccc2[nH]1)CCCN4CCC3 | . | 94.5*[fluorescence artefact?] | 9.8 | . | . | 58.3*[fluorescence artefact?]
O=C(COC(=O)c1cccs1)NCc1ccco1 | . | 53.2*[fluorescence artefact?] | 77.1 | . | . | 53.0*
CCOC(=O)N1CCN(c2c(-c3ccccc3)c3cc(Cl)ccc3[nH]c2=O)CC1 | 0.1 | . | . | 8.5 | 2.5 | .
CCn1c(SCC(=O)Nc2ccc3c(c2)OCCO3)nnc1-c1ccco1 | 1.9 | -0.9 | 104.7 | 2.5 | 0.5 | 1.5
O=C(CSc1nnc(-c2ccc(OC(F)F)cc2)o1)NC(=O)NCc1ccco1 | . | 67.5* | 112.4 | -0.1 | . | 53.1*
OCC(C#CCN1CCCCC1)NCc1ccccc1 (configuration not stated) | . | 0.6 | 135.3 | . | . | -5.2
O=S(=O)(NCCO)c1cccc2cccnc12 | -2.9 | 5.6 | 87.6 | 5.4 | 1.3 | -4.8
CCC(Sc1nc(C)cc(=O)[nH]1)C(=O)Nc1nc2c(s1)CCCC2 (configuration not stated) | 7.3 | -3.1 | 106.3 | 2.8 | -7.1 | -2.0
CCOC(=O)C1=C(c2ccccc2)OC(N)=C(C#N)C1c1cccs1 (configuration not stated) | 5.3 | . | . | 16.9 | -4.5 | .
SMILES | sEH act | ERa SRC1 inh | ERa SRC1 pot | HIV Rev-RRE inh | sEH inh | ERb coact inh
CC(C)NC(=O)Cn1nc(C(F)(F)F)c2c1CCC2 | 0.0 | -11.5 | 112.4 | 4.7 | 2.7 | -4.1
COc1ccc(-n2nnnc2SCC(=O)Nc2nnc(C)s2)cc1 | 0.0 | . | . | -1.0 | -0.3 | .
Cc1ccc(-c2nc3ccccc3o2)cc1NC(=O)c1ccc2c(c1)OCO2 | 13.1 | 31.2 | 265.8* | 3.3 | -15.2 | 1.0
Cn1nc(CC(=O)Nc2ccc(N3CCN(C(=O)OC(C)(C)C)CC3)cc2)c2ccccc2c1=O | . | 72.3*[fluorescence artefact?] | 68.4 | . | . | 39.2
CN1CCN(S(=O)(=O)c2ccc3c4c(cccc24)C(=O)N3)CC1 | 5.8 | 25.9 | 147.9 | 9.1 | -3.4 | -10.0
O=C(O)Cn1cnc2scc(-c3cccs3)c2c1=O | -5.5 | 37.8 | 63.8 | 3.8 | 6.6 | 57.6*
O=C1c2ccccc2CN1CCNS(=O)(=O)c1ccc2ccccc2c1 | 1.5 | -11.7 | 99.0 | 2.7 | 2.0 | -3.6
CN(C)CC(=O)N1c2ccccc2CCc2ccc(NC(=O)c3ccc(N)cc3)cc21 | 0.4 | 78.7* | 36.1 | 4.4 | -0.2 | 69.3*[fluorescence artefact?]
Cc1cc(NC(=O)c2ccccc2F)n(-c2nc3ccccc3[nH]2)n1 | 5.6 | 53.0*[fluorescence artefact?] | 183.8 | 7.3 | -7.8 | 52.0*[fluorescence artefact?]
COCCCNc1nc2c(c(=O)[nH]c(=O)n2C)n1CC(O)COc1ccccc1 (configuration not stated) | -10.1 | -3.0 | 114.6 | 1.7 | 8.3 | -5.7
Cc1cccc(N2C(=O)CN=C2Nc2nc(C)cc(C)n2)c1 | -3.5 | -7.0 | 101.6 | 3.4 | 1.3 | -4.7
Cn1cc(C(=O)NC2CCCCCC2)c(=O)c2cc(S(=O)(=O)N3CCCC3)ccc21 | . | 65.0* | 231.9*[fluorescence artefact?] | . | . | 4.5
COc1cccc2cc(-c3cn4ccc(C)cc4n3)c(=O)oc12 | 5.5 | 73.9* | 60.8 | -4.4 | -5.9 | 52.7*[fluorescence artefact?]
CC(=O)Nc1ccc2oc(-c3cc(F)c(F)cc3Cl)nc2c1 | 8.9 | -1.1 | 123.2 | 1.0 | -5.1 | -6.1
Cc1nn(CC(=O)NC(C)c2ccccc2)c(=O)c2ccccc12 (configuration not stated) | . | -4.5 | 124.9 | . | . | -14.1
C=CCn1c(=N)c(C#N)cc2c(=O)n3ccccc3nc21 | 1.6 | -18.6 | 104.8 | 4.1 | 3.5 | -12.6
O=C(Cc1cccc2ccccc12)N/N=C/c1ccc(F)cc1 | -70.7 | . | . | 11.2 | 70.9 | .
COC(=O)c1ccc(NC(=O)C2CCCCC2C(=O)O)cc1 (configuration not stated) | 9.7 | -1.6 | 99.0 | 6.9 | -9.6 | -4.0
CC1(C)CC(=O)C=C(NNC(=O)c2ccccc2O)C1 | -9.3 | . | . | 36.4* | 10.1 | .
CCOC(=O)c1ccc(N2C(=O)C3CC=CCC3C2=O)cc1 (configuration not stated) | 20.1 | 5.3 | 122.6 | -1.8 | -22.5 | 2.9
Cc1sc2ncnc(SCC(=O)NCC(C)C)c2c1C | -55.3 | . | . | 8.8 | 56.1 | .
Cc1c(C(=O)Nc2nccs2)sc2nc(-c3cccs3)cc(C(F)(F)F)c12 | 7.6 | 17.3 | 84.0 | -1.6 | -5.6 | 7.2
Cc1cc(-c2ccc(N3C(=O)CCC3=O)c(C)c2)ccc1N1C(=O)CCC1=O | -6.8 | -7.2 | 106.5 | 3.4 | 6.4 | 62.6*
Clc1ccc(-c2nnc3sc(-c4ccc(Br)o4)nn23)c(Cl)c1 | 10.9 | . | . | 6.6 | -12.4 | .
CCCCOC(=O)c1cc(-c2ccc(/C=N/n3cnnc3)o2)ccc1Cl | -2.1 | 56.4* | 131.7 | 2.9 | -1.4 | 41.9
CCCCNC1C(CC)C(CCC)C(C#N)(C#N)C1(C#N)C#N (configuration not stated) | 44.5* | 3.2 | 106.9 | 6.8 | -48.4 | -2.0
